Tests used:
Format in all cases: functional
[1] = substrate: COc1cc(C(F)(F)F)c(OC)cc1CC(C)N; test: (§1) The maximum responses of [3H]- inositol monophosphate accumulation in cells expressing the 5-hydroxytryptamine 2A receptor
[2] = substrate: COc1cc(C(F)(F)F)c(OC)cc1CCN; test: as §1
[3] = substrate: COc1cc(CC(C)N)c(OC)cc1I; test: as §1
[4] = substrate: COc1cc(C(F)(F)F)c(OC)cc1CC(C)N; test: (§2) The maximum responses of [3H]- inositol monophosphate accumulation in cells expressing the 5-hydroxytryptamine 2C receptor
In short: (§3)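 A9 cells expressing cloned 5-HT2C receptor, labelled 18 h with 1 μCi/mL [3H]inositol in inositol-free DMEM with dialysed serum. Compounds given 60 min with 10 mM LiCl in Krebs bicarbonate buffer, then [3H]inositol monophosphate accumulation measured. Expressed as % of the 5-HT (10^-5 M) maximum minus control. Vmax by nonlinear regression. Triplicates in three experiments, mean ± SE.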

[5] = substrate: COc1cc(C(F)(F)F)c(OC)cc1CCN; test: as §2; in short: as §3
[6] = substrate: COc1cc(CC(C)N)c(OC)cc1I; test: as §2; in short: as §3

B1: 5-hydroxytryptamine receptor 2A (Mus musculus), P35363 (protein)
chain: MEILCEDNISLSSIPNSLMQLGDDSRLYPNDFNSRDANTSEASNWTIDAENRTNLSCEGYLPPTCLSILHLQEKNWSALLTTVVIILTIAGNILVIMAVSLEKKLQNATNYFLMSLAIADMLLGFLVMPVSMLTILYGYRWPLPSKLCAVWIYLDVLFSTASIMHLCAISLDRYVAIQNPIHHSRFNSRTKAFLKIIAVWTISVGISMPIPVFGLQDDSKVFKEGSCLLADDNFVLIGSFVAFFIPLTIMVITYFLTIKSLQKEATLCVSDLSTRAKLSSFSFLPQSSLSSEKLFQRSIHREPGSYAGRRTMQSISNEQKACKVLGIVFFLFVVMWCPFFITNIMAVICKESCNENVIGALLNVFVWIGYLSSAVNPLVYTLFNKTYRSAFSRYIQCQYKENRKPLQLILVNTIPTLAYKSSQLQVGQKKNSQEDAEPTANDCSMVTLGNQHSEEMCTDNIETVNEKVSCV
Vmax [1]: 91
Vmax [2]: 58
Vmax [3]: 94

B2: 5-hydroxytryptamine receptor 2C (Mus musculus), P34968 (protein)
chain: MVNLGTAVRSLLVHLIGLLVWQFDISISPVAAIVTDTFNSSDGGRLFQFPDGVQNWPALSIVVIIIMTIGGNILVIMAVSMEKKLHNATNYFLMSLAIADMLVGLLVMPLSLLAILYDYVWPLPRYLCPVWISLDVLFSTASIMHLCAISLDRYVAIRNPIEHSRFNSRTKAIMKIAIVWAISIGVSVPIPVIGLRDESKVFVNNTTCVLNDPNFVLIGSFVAFFIPLTIMVITYFLTIYVLRRQTLMLLRGHTEEELRNISLNFLKCCCKKGDEEENAPNPNPDQKPRRKKKEKRPRGTMQAINNEKKASKVLGIVFFVFLIMWCPFFITNILSVLCGKACNQKLMEKLLNVFVWIGYVCSGINPLVYTLFNKIYRRAFSKYLRCDYKPDKKPPVRQIPRVAATALSGRELNVNIYRHTNERVVRKANDTEPGIEMQVENLELPVNPSNVVSERISSV
Vmax [4]: 82
Vmax [5]: 80
Vmax [6]: 82
